Measurements collected from several papers.
pKi: −log10 of the molar value.
PPARD: Peroxisome proliferator-activated receptor delta (PPARD, Homo sapiens, UniProt Q03181)
ADRA1A: Alpha-1A adrenergic receptor (ADRA1A, Homo sapiens, UniProt P35348)
Tspo: Translocator protein (Tspo, Rattus norvegicus, UniProt P16257)
HRH2: Histamine H2 receptor (HRH2, Homo sapiens, UniProt P25021)

SMILES	target	read-out	mode	method	setting	pKi
Cc1c(C)c2c(c(C)c1O)CCC(C)(COc1ccc(CC3SC(=O)NC3=O)cc1)O2 (stereo not shown)	PPARD	cell-free assay	–	–	–	4.58
COc1cccc(OC)c1OCCNCC1COc2ccccc2O1 (stereo not shown)	ADRA1A	ligand displacement	–	radioligand	–	9.74
CNc1nc(C#Cc2ccc(Cl)s2)nc2c1ncn2[C@H]1[C@H](O)[C@H](O)[C@]2(C(=O)OCCC3CCCCC3)C[C@H]12	Tspo	ligand displacement	–	radioligand	–	< 5.00
CC(C)c1nc2cc(OCCCCN3CCN(c4cccc5c4OCCO5)CC3)ccc2s1	HRH2	ligand displacement	–	radioligand	–	6.62
CC[C@H](NC(=O)[C@H](CS(=O)(=O)CC1CC1)N[C@@H](c1ccc(F)cc1)C(F)(F)F)C(=O)C(=O)NC1CC1	Cathepsin S (CTSS, Homo sapiens, UniProt P25774)	enzyme activity	inhibitor	fluorescence	with preincubation	9.89
COc1ccccc1N1CCN(CCCCN2CCc3ccccc3C2=O)CC1	ADRA1A	ligand displacement	–	radioligand	–	7.95
CCc1nc2cc(OCCCCN3CCC(c4cccc(Cl)c4Cl)CC3)ccc2s1	HRH2	ligand displacement	–	radioligand	–	5.68
Oc1cccc(Nc2nc(-c3ccc(F)cc3F)cs2)c1	Kappa-type opioid receptor (Oprk1, Rattus norvegicus, UniProt P34975)	cell-free assay	–	radioligand	–	5.66
CNC(=O)[C@@]12C[C@@H]1[C@@H](n1cnc3c(NC)nc(C#Cc4ccccc4Cl)nc31)[C@H](O)[C@@H]2O	Tspo	ligand displacement	–	radioligand	–	< 5.00
O=C(O)c1cc(O)c2c(c1)C(=O)c1cc(O)cc(O)c1C2=O	Amine oxidase [flavin-containing] A (MAOA, Homo sapiens, UniProt P21397)	enzyme activity	inhibitor	–	–	4.41
CC1(C)C=Cc2c(cc3oc(-c4ccccc4)c(O)c(=O)c3c2O)O1	PPARD	ligand displacement	–	TR-FRET	–	5.89
C[C@H]1Oc2cc(cnc2N)-c2c(nn(C)c2C#N)CN(C)C(=O)c2ccc(F)cc21	Focal adhesion kinase 1 (PTK2, Homo sapiens, UniProt Q05397)	cell-free assay	–	–	lysate	7.99
CCCCC(=O)[C@@]12C[C@@H]1[C@@H](n1ccc3c(NC)nc(C#Cc4ccc(Cl)s4)nc31)[C@H](O)[C@@H]2O	Tspo	ligand displacement	–	radioligand	–	< 5.00
COc1ccc2c(c1)C(=O)N(CCN1CCN(c3ccccc3OC)CC1)C2	ADRA1A	ligand displacement	–	radioligand	–	7.80
CNC(=O)[C@@]12C[C@@H]1[C@@H](n1ccc3c(NC)ncnc31)[C@H](O)[C@@H]2O	Tspo	ligand displacement	–	radioligand	–	< 5.00
O=C1c2ccccc2CCCN1CCCCN1CCN(c2ccccn2)CC1	ADRA1A	ligand displacement	–	radioligand	–	6.06
